In PubChem BioAssay AID624105 (Broad Institute, 2012):
Calls of active or inactive are those of the source.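 Rule for the calls: active = growth reading drops at least 35% at both 405 and 600 nm in duplicate, reached below 10 µM; inactive = the rest, including effects in the opposite direction.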

System: not listed separately
Assay: mexAB-OprM mutant growth inhibition with EDDHA – PAK mexAB-OprM pump mutant, OD600, dry powder, dose response (AID 624105)
Settings: P. aeruginosa PAK mexAB-oprM +EDDHA growth, OD600, 28 h; at 100 µM (top of the series)
Outline: (§1)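 system = P. aeruginosa PAK ΔmexAB-oprM | buffer or medium = succinate M9, pH 7.0, with 2 µM EDDHA iron chelator | schedule = bacteria exposed to compounds 28 h at 30 °C | compound = dose series, final compound 15 nM up to 100 µM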

Row | Structure (SMILES) | growth change, negative = inhibition
1 | Clc1ccc(C(c2cccc(Cl)n2)c2nn[nH]n2)cc1 (centres undefined) | 11.1% (inactive)
2 | CN(C)CCCC(C#N)c1ccc(Cl)cc1 (centres undefined) | -3.26% (inactive)
3 | COCCOCCC(C#N)c1ccc(Cl)cc1 (centres undefined) | -6.59% (inactive)
4 | CCCCC(C#N)c1ccccn1 (centres undefined) | -13.4% (inactive)
5 | N#CC(c1ccc(C(F)(F)F)c(Cl)n1)c1ccccc1OC(F)(F)F (centres undefined) | -14.9% (inactive)

System: P. aeruginosa PAK mexAB-oprM +EDDHA growth, OD600, 28 h
Assay: as above
Settings: not given
Outline: as §1

Row | Structure (SMILES) | AC35
6 | N#CC(c1cccc(C(F)(F)F)n1)c1ccc(Cl)cc1F (centres undefined) | 8.69 µM
7 | N#CC(c1ccc(Cl)cc1)c1cccc(Cl)n1 (centres undefined) | 8.36 µM
8 | COCCOCCC(C#N)c1ccc(F)cc1 (centres undefined) | 51.9 µM
9 | N#CC(c1cccc(Cl)n1)c1ccc(Cl)cc1F (centres undefined) | 7.15 µM
10 | CN(C)CCCC(C#N)c1ccc(F)cc1 (centres undefined) | 49.5 µM
11 | N#CC(c1ccc(F)cc1)c1cccc(C(F)(F)F)n1 (centres undefined) | 6.72 µM
12 | CCCCC(C#N)c1ccc(F)cn1 (centres undefined) | 51.7 µM
13 | N#CC(c1ccc(Cl)cc1)N1CCCC1 (centres undefined) | > 100 µM (inactive)
14 | COCCC(C#N)c1ccc(F)cc1 (centres undefined) | 95.8 µM
15 | N#CC(c1ccc(F)cc1)c1cccc(Cl)n1 (centres undefined) | 11.5 µM
16 | N#CC(c1ccc(Cl)cc1)c1cccc(C(F)(F)F)n1 (centres undefined) | 12 µM
17 | N#CC(c1ccc(Cl)cc1)c1ncccc1Cl (centres undefined) | 6.05 µM
18 | N#CC(c1ccc(Cl)cc1)c1ccccn1 (centres undefined) | 31 µM
19 | N#Cc1cccc(C(C#N)c2ccc(F)cc2)n1 (centres undefined) | 54.9 µM
